Results reported in ChEMBL document CHEMBL4118192, “BET bromodomain ligands: Probing the WPF shelf to improve BRD4 bromodomain affinity and metabolic stability” (Bioorg Med Chem, 2018).

Assays:
Format in all cases: functional
HL-60(TB) [1] = assay: Growth inhibition of human HL-60(TB) cells at 10 uM after 48 hrs by sulforhodamine B assay relative to control; conditions: HL-60, 48 h, read-out: GI
Procedure, shortened: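 NCI-60 human cancer cell line screen, single dose of 10 μM for 48 h. Growth inhibition measured by sulforhodamine B assay of cellular protein content.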

RPMI-8226 [2] = assay: Growth inhibition of human RPMI8226 cells at 10 uM after 48 hrs by sulforhodamine B assay relative to control; conditions: RPMI-8226, 48 h, read-out: GI
Procedure, shortened: (§1)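 NCI-60 human cancer cell line screen, single-dose pass: cells exposed to 10 μM for 48 h. Cellular protein content read out by sulforhodamine B staining, and growth inhibition expressed relative to untreated control.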

SR [3] = assay: Growth inhibition of human SR cells at 10 uM after 48 hrs by sulforhodamine B assay relative to control; conditions: read-out: GI
Procedure, shortened: (§2)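 NCI-60 human cancer cell line screen, single dose of 10 μM for 48 h. Cellular protein content read by sulforhodamine B staining; growth inhibition expressed relative to untreated control.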

NCI-H23 = assay: Growth inhibition of human NCI-H23 cells at 10 uM after 48 hrs by sulforhodamine B assay relative to control; conditions: NCI-H23, 48 h, read-out: GI; procedure, shortened: as §1
NCI-H460 [4] = assay: Growth inhibition of human NCI-H460 cells at 10 uM after 48 hrs by sulforhodamine B assay relative to control; conditions: NCI-H460, 48 h, read-out: GI; procedure, shortened: as §1
HCT-15 [5] = assay: Growth inhibition of human HCT15 cells at 10 uM after 48 hrs by sulforhodamine B assay relative to control; conditions: HCT-15, 48 h, read-out: GI
Procedure, shortened: (§3)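 NCI-60 single-dose screen at 10 μM for 48 h. Percent growth inhibition was measured by sulforhodamine B staining of cellular protein.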

SW-620 = assay: Growth inhibition of human SW620 cells at 10 uM after 48 hrs by sulforhodamine B assay relative to control; conditions: SW-620, 48 h, read-out: GI; procedure, shortened: as §2
SF-539 = assay: Growth inhibition of human SF539 cells at 10 uM after 48 hrs by sulforhodamine B assay relative to control; conditions: SF-539, 48 h, read-out: GI; procedure, shortened: as §1
Malme-3M = assay: Growth inhibition of human MALME-3M cells at 10 uM after 48 hrs by sulforhodamine B assay relative to control; conditions: read-out: GI; procedure, shortened: as §3
SK-MEL-2 [6] = assay: Growth inhibition of human SK-MEL-2 cells at 10 uM after 48 hrs by sulforhodamine B assay relative to control; conditions: SK-MEL-2, 48 h, read-out: GI; procedure, shortened: as §1
UACC-62 = assay: Growth inhibition of human UACC62 cells at 10 uM after 48 hrs by sulforhodamine B assay relative to control; conditions: UACC-62, 48 h, read-out: GI; procedure, shortened: as §2
OVCAR-3 = assay: Growth inhibition of human OVCAR3 cells at 10 uM after 48 hrs by sulforhodamine B assay relative to control; conditions: OVCAR-3, 48 h, read-out: GI; procedure, shortened: as §1
OVCAR-4 = assay: Growth inhibition of human OVCAR4 cells at 10 uM after 48 hrs by sulforhodamine B assay relative to control; conditions: OVCAR-4, 48 h, read-out: GI; procedure, shortened: as §1
OVCAR-5 = assay: Growth inhibition of human OVCAR5 cells at 10 uM after 48 hrs by sulforhodamine B assay relative to control; conditions: OVCAR-5, 48 h, read-out: GI; procedure, shortened: as §1
UO-31 = assay: Growth inhibition of human UO31 cells at 10 uM after 48 hrs by sulforhodamine B assay relative to control; conditions: UO-31, 48 h, read-out: GI; procedure, shortened: as §2
DU-145 = assay: Growth inhibition of human DU145 cells at 10 uM after 48 hrs by sulforhodamine B assay relative to control; conditions: DU-145, 48 h, read-out: GI; procedure, shortened: as §3
BT-549 = assay: Growth inhibition of human BT549 cells at 10 uM after 48 hrs by sulforhodamine B assay relative to control; conditions: BT-549, 48 h, read-out: GI; procedure, shortened: as §3
HL-60(TB) [7] = assay: Growth inhibition of human HL-60(TB) cells after 48 hrs by sulforhodamine B assay; conditions: HL-60, 48 h
Procedure, shortened: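 NCI-60 human cancer cell line screen, five concentrations from 10 nM to 100 μM. Growth measured by sulforhodamine B staining of cellular protein content. GI50 derived, with TGI where reached below 100 μM.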

MOLT-4 = assay: Growth inhibition of human MOLT4 cells after 48 hrs by sulforhodamine B assay; conditions: MOLT-4, 48 h
Procedure, shortened: (§4)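 NCI-60 panel follow-up: five concentrations from 10 nM to 100 μM, 48 h exposure. Growth read by sulforhodamine B protein staining. GI50 derived from the concentration-response, with the concentration for total growth inhibition (TGI) also recorded when below 100 μM.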

RPMI-8226 [8] = assay: Growth inhibition of human RPMI8226 cells after 48 hrs by sulforhodamine B assay; conditions: RPMI-8226, 48 h; procedure, shortened: as §4
SR [9] = assay: Growth inhibition of human SR cells after 48 hrs by sulforhodamine B assay
Procedure, shortened: (§5)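 NCI-60 panel cells treated at five concentrations from 10 nM to 100 μM for 48 h. Read-out by sulforhodamine B protein stain. GI50 and total growth inhibition (TGI, if below 100 μM) taken from the concentration-response data.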

NCI-H226 = assay: Growth inhibition of human NCI-H226 cells after 48 hrs by sulforhodamine B assay; conditions: NCI-H226, 48 h; procedure, shortened: as §4
NCI-H460 [10] = assay: Growth inhibition of human NCI-H460 cells after 48 hrs by sulforhodamine B assay; conditions: NCI-H460, 48 h; procedure, shortened: as §4
HCT-15 [11] = assay: Growth inhibition of human HCT15 cells after 48 hrs by sulforhodamine B assay; conditions: HCT-15, 48 h
Procedure, shortened: (§6)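 NCI-60 panel screen. Cells were exposed for 48 h at five concentrations between 10 nM and 100 μM. Cellular protein was read by sulforhodamine B staining, and GI50 and total growth inhibition (TGI) concentrations were derived.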

U-251 = assay: Growth inhibition of human U251 cells after 48 hrs by sulforhodamine B assay; conditions: U-251, 48 h; procedure, shortened: as §5
MDA-MB-435 = assay: Growth inhibition of human MDA-MB-435 cells after 48 hrs by sulforhodamine B assay; conditions: MDA-MB-435, 48 h; procedure, shortened: as §6
SK-MEL-2 [12] = assay: Growth inhibition of human SK-MEL-2 cells after 48 hrs by sulforhodamine B assay; conditions: SK-MEL-2, 48 h; procedure, shortened: as §4
NCI/ADR-RES = assay: Growth inhibition of human NCI-ADR-RES cells after 48 hrs by sulforhodamine B assay; procedure, shortened: as §4
SK-OV-3 = assay: Growth inhibition of human SKOV3 cells after 48 hrs by sulforhodamine B assay; conditions: SK-OV-3, 48 h; procedure, shortened: as §4
786-0 = assay: Growth inhibition of human 786-0 cells after 48 hrs by sulforhodamine B assay; conditions: 786-0, 48 h; procedure, shortened: as §6
RXF 393 = assay: Growth inhibition of human RXF393 cells after 48 hrs by sulforhodamine B assay; conditions: RXF 393, 48 h; procedure, shortened: as §4
TK-10 = assay: Growth inhibition of human TK10 cells after 48 hrs by sulforhodamine B assay; conditions: TK-10, 48 h; procedure, shortened: as §5
T47D = assay: Growth inhibition of human T47D cells after 48 hrs by sulforhodamine B assay; procedure, shortened: as §5

Row | SMILES | inhibition of growth at 10 µM (HL-60(TB) [1]) [%] | inhibition of growth at 10 µM (RPMI-8226 [2]) [%] | inhibition of growth at 10 µM (SR [3]) [%] | inhibition of growth at 10 µM (NCI-H23) [%] | inhibition of growth at 10 µM (NCI-H460 [4]) [%] | inhibition of growth at 10 µM (HCT-15 [5]) [%] | inhibition of growth at 10 µM (SW-620) [%] | inhibition of growth at 10 µM (SF-539) [%] | inhibition of growth at 10 µM (Malme-3M) [%] | inhibition of growth at 10 µM (SK-MEL-2 [6]) [%] | inhibition of growth at 10 µM (UACC-62) [%] | inhibition of growth at 10 µM (OVCAR-3) [%] | inhibition of growth at 10 µM (OVCAR-4) [%] | inhibition of growth at 10 µM (OVCAR-5) [%] | inhibition of growth at 10 µM (UO-31) [%] | inhibition of growth at 10 µM (DU-145) [%] | inhibition of growth at 10 µM (BT-549) [%] | GI50 (HL-60(TB) [7]) [µM] | GI50 (MOLT-4) [µM] | GI50 (RPMI-8226 [8]) [µM] | also measured
1 | COc1ccccc1S(=O)(=O)Nc1ccc2c(c1)CN(C)C(=O)N2 | 78.1 | 95.7 | 64 | 43.3 | 44.2 | 59.2 | 40.6 | 49.9 | 67.8 | 52.4 | 70.7 | 67.8 | 56.9 | 25.5 | 89.8 | 22.2 | -0.7 | 3.4 | 10.5 | 2.2 | GI50 (SR [9]): 3.7 µM; GI50 (NCI-H226): 14.1 µM; GI50 (NCI-H460 [10]): 9.3 µM; GI50 (HCT-15 [11]): 3.2 µM; GI50 (U-251): 15.1 µM; GI50 (MDA-MB-435): 2.6 µM; GI50 (SK-MEL-2 [12]): 29.5 µM; GI50 (NCI/ADR-RES): 17.4 µM; GI50 (SK-OV-3): 4.9 µM; GI50 (786-0): 12 µM; GI50 (RXF 393): 7.9 µM; GI50 (TK-10): 1.6 µM; TGI (TK-10): 58.9 µM; GI50 (T47D): 3.7 µM
2 | Cc1noc(C)c1-c1cc(O)cc(C(O)c2ccccc2)c1 (stereo not given) | 90 | 85.1 | 72.9 | 31.9 | 32.8 | 63.3 | 27.9 | 37.5 | 40 | 39.6 | 68.5 | 53.3 | 67.5 | 26.7 | 83.1 | 12.5 | 35.3 | 2.17 | 17.9 | 1.94 | TGI (HL-60(TB) [7]): 22.7 µM; TGI (MOLT-4): 80.7 µM; TGI (RPMI-8226 [8]): 9.7 µM; GI50 (SR [9]): 1.01 µM; GI50 (NCI-H226): 21.3 µM; GI50 (NCI-H460 [10]): 25.1 µM; GI50 (HCT-15 [11]): 3.52 µM; GI50 (U-251): 15 µM; GI50 (MDA-MB-435): 3.48 µM; GI50 (SK-MEL-2 [12]): 23.5 µM; GI50 (NCI/ADR-RES): 6.32 µM; GI50 (SK-OV-3): 7.01 µM; GI50 (786-0): 27.1 µM; GI50 (RXF 393): 17.2 µM; GI50 (TK-10): 1.08 µM; GI50 (T47D): 7.7 µM
